Source: ChEMBL document CHEMBL4689842, “EUbOPEN Chemogenomics Library wave 1” (2021)

Test system: Fibroblast
Experiment: Multiplex assay against human fibroblast
Assay type: toxicity, cell-based
Summary of the method: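 Live cells were stained at seeding with Hoechst33342, BioTracker Green Microtubule Cytoskeleton Dye, MitoTracker Red and Annexin V Alexa Fluor 680, then imaged on a CQ1 microscope at 37°C and 5% CO2 after compound addition. CellPathfinder machine-learning gating split cells into Hoechst high-intensity objects or normal cells. Normal cells were split into healthy, pyknosed or fragmented nuclei, and pyknosed cells into mitotic or apoptotic. Tubulin, mitochondrial-mass and membrane-permeability phenotypes are per cents of healthy-nucleus cells.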

[1] = 12 h, 1 µM, compound concentration 1 uM, replicate 1
[2] = 12 h, 1 µM, compound concentration 1 uM, replicate 2
[3] = 12 h, 10 µM, compound concentration 10 uM, replicate 1
[4] = 12 h, 10 µM, compound concentration 10 uM, replicate 2
[5] = 24 h, 1 µM, compound concentration 1 uM, replicate 1
[6] = 24 h, 1 µM, compound concentration 1 uM, replicate 2
[7] = 24 h, 10 µM, compound concentration 10 uM, replicate 1

Question: How did the “Population Apoptotic (%)” value [1] turn out when `C=CC(=O)Nc1cc(-n2c(=O)ccc3cnc4ccc(-c5ccc(NS(C)(=O)=O)cc5)cc4c32)ccc1C` was run?
Answer: Its value is 52%.

Question: And the “Population Fragmented Nuclei (%)” value [1]?
Answer: Its value is 37%.

Question: And the “Population Healthy Nuclei (%)” value [1]?
Answer: The value was 32%.

Question: And the “Population Hoechst High Intensity Objects (%)” value [1]?
Answer: The value was 7%.

Question: And the “Population Membrane Permeable-Phenotype (%)” value [1]?
Answer: Its value is 15%.

Question: What about the “Population Mitochondria Different-Phenotype (%)” value [1] of the same compound?
Answer: Its value is 3%.

Question: And the “Population Mitotic Cells (%)” value [1]?
Answer: The value was 47%.

Question: What about the “Population Normal (%)” value [1] of the same compound?
Answer: Its value is 92%.

Question: What about the “Population Pyknosed Nuclei (%)” value [1] of the same compound?
Answer: The value was 29%.

Question: What about the “Population Tubulin-Different-Phenotype (%)” value [1] of the same compound?
Answer: Its value is 30%.

Question: And the “Total Cell Count” value [1]?
Answer: The value was 85.

Question: And the “Population Apoptotic (%)” value [2]?
Answer: The value was 33%.

Question: What about the “Population Fragmented Nuclei (%)” value [2] of the same compound?
Answer: The value was 10%.

Question: What about the “Population Healthy Nuclei (%)” value [2] of the same compound?
Answer: The value was 77%.

Question: And the “Population Membrane Permeable-Phenotype (%)” value [2]?
Answer: Its value is 0%.

Question: And the “Population Mitochondria Different-Phenotype (%)” value [2]?
Answer: The value was 10%.

Question: What about the “Population Mitotic Cells (%)” value [2] of the same compound?
Answer: Its value is 66%.

Question: What about the “Population Pyknosed Nuclei (%)” value [2] of the same compound?
Answer: Its value is 12%.

Question: And the “Population Tubulin-Different-Phenotype (%)” value [2]?
Answer: The value was 10%.

Question: What about the “Total Cell Count” value [2] of the same compound?
Answer: Its value is 53.

Question: And the “Population Apoptotic (%)” value [3]?
Answer: The value was 51%.

Question: And the “Population Fragmented Nuclei (%)” value [3]?
Answer: Its value is 30%.

Question: And the “Population Healthy Nuclei (%)” value [3]?
Answer: Its value is 39%.

Question: What about the “Population Hoechst High Intensity Objects (%)” value [3] of the same compound?
Answer: The value was 8%.

Question: What about the “Population Membrane Permeable-Phenotype (%)” value [3] of the same compound?
Answer: The value was 32%.

Question: And the “Population Mitochondria Different-Phenotype (%)” value [3]?
Answer: Its value is 13%.

Question: And the “Population Mitotic Cells (%)” value [3]?
Answer: The value was 48%.

Question: What about the “Population Normal (%)” value [3] of the same compound?
Answer: Its value is 91%.

Question: And the “Population Pyknosed Nuclei (%)” value [3]?
Answer: The value was 30%.

Question: And the “Population Tubulin-Different-Phenotype (%)” value [3]?
Answer: Its value is 55%.

Question: And the “Total Cell Count” value [3]?
Answer: Its value is 120.

Question: And the “Population Apoptotic (%)” value [4]?
Answer: Its value is 76%.

Question: What about the “Population Fragmented Nuclei (%)” value [4] of the same compound?
Answer: The value was 8%.

Question: What about the “Population Healthy Nuclei (%)” value [4] of the same compound?
Answer: Its value is 54%.

Question: What about the “Population Hoechst High Intensity Objects (%)” value [4] of the same compound?
Answer: The value was 9%.

Question: What about the “Population Membrane Permeable-Phenotype (%)” value [4] of the same compound?
Answer: Its value is 12%.

Question: What about the “Population Mitochondria Different-Phenotype (%)” value [4] of the same compound?
Answer: The value was 56%.

Question: What about the “Population Mitotic Cells (%)” value [4] of the same compound?
Answer: The value was 23%.

Question: And the “Population Normal (%)” value [4]?
Answer: The value was 90%.

Question: What about the “Population Pyknosed Nuclei (%)” value [4] of the same compound?
Answer: Its value is 36%.

Question: What about the “Population Tubulin-Different-Phenotype (%)” value [4] of the same compound?
Answer: Its value is 52%.

Question: What about the “Total Cell Count” value [4] of the same compound?
Answer: The value was 51.

Question: And the “Population Apoptotic (%)” value [5]?
Answer: Its value is 54%.

Question: What about the “Population Fragmented Nuclei (%)” value [5] of the same compound?
Answer: Its value is 23%.

Question: What about the “Population Healthy Nuclei (%)” value [5] of the same compound?
Answer: Its value is 44%.

Question: What about the “Population Hoechst High Intensity Objects (%)” value [5] of the same compound?
Answer: The value was 11%.

Question: What about the “Population Membrane Permeable-Phenotype (%)” value [5] of the same compound?
Answer: Its value is 22%.

Question: What about the “Population Mitochondria Different-Phenotype (%)” value [5] of the same compound?
Answer: Its value is 16%.

Question: What about the “Population Mitotic Cells (%)” value [5] of the same compound?
Answer: Its value is 45%.

Question: And the “Population Normal (%)” value [5]?
Answer: The value was 88%.

Question: And the “Population Pyknosed Nuclei (%)” value [5]?
Answer: The value was 31%.

Question: What about the “Population Tubulin-Different-Phenotype (%)” value [5] of the same compound?
Answer: The value was 38%.

Question: And the “Total Cell Count” value [5]?
Answer: Its value is 78.

Question: What about the “Population Apoptotic (%)” value [6] of the same compound?
Answer: The value was 55%.

Question: What about the “Population Fragmented Nuclei (%)” value [6] of the same compound?
Answer: The value was 11%.

Question: What about the “Population Healthy Nuclei (%)” value [6] of the same compound?
Answer: Its value is 76%.

Question: What about the “Population Hoechst High Intensity Objects (%)” value [6] of the same compound?
Answer: The value was 2%.

Question: And the “Population Membrane Permeable-Phenotype (%)” value [6]?
Answer: Its value is 3%.

Question: What about the “Population Mitochondria Different-Phenotype (%)” value [6] of the same compound?
Answer: Its value is 15%.

Question: What about the “Population Mitotic Cells (%)” value [6] of the same compound?
Answer: The value was 44%.

Question: What about the “Population Normal (%)” value [6] of the same compound?
Answer: Its value is 97%.

Question: What about the “Population Pyknosed Nuclei (%)” value [6] of the same compound?
Answer: Its value is 11%.

Question: What about the “Population Tubulin-Different-Phenotype (%)” value [6] of the same compound?
Answer: Its value is 22%.

Question: And the “Total Cell Count” value [6]?
Answer: Its value is 79.

Question: What about the “Population Apoptotic (%)” value [7] of the same compound?
Answer: The value was 50%.

Question: And the “Population Fragmented Nuclei (%)” value [7]?
Answer: Its value is 36%.

Question: And the “Population Healthy Nuclei (%)” value [7]?
Answer: The value was 39%.

Question: What about the “Population Hoechst High Intensity Objects (%)” value [7] of the same compound?
Answer: The value was 9%.

Question: And the “Population Membrane Permeable-Phenotype (%)” value [7]?
Answer: The value was 35%.

Question: What about the “Population Mitochondria Different-Phenotype (%)” value [7] of the same compound?
Answer: Its value is 5%.

Question: And the “Population Mitotic Cells (%)” value [7]?
Answer: Its value is 50%.
